Assay outcomes deposited in PubChem by The Scripps Research Institute Molecular Screening Center.
An excerpt weighted towards active compounds, which were near 2.5% of everything screened.
ABHD4 inh – inhibits mouse alpha/beta hydrolase domain 4 | Q8VD66 | purified mABHD4, FP-Rh probe fluorescence polarization | inhibition, % at 8.92 µM | actives 0.54% (n = 370,000) | AID 720543;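 active means inhibition exceeding the mean over every tested compound plus 3 SD, cut at about 30% in these data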
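Assay system: mouse ABHD4 enzyme, wild type / Also added: fluorescent activity-based probe FP-Rh / Doses: single nominal dose of 8.92 µM, 0.89% DMSO final / Timing: 45 min compound pre-incubation plus 60 min probe step, 25 °C / Signal: FP readout, ex 525 nm / em 598 nm / Control set: S159A mutant/DMSO as 100%, compound-well median as 0%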
SIAE inh – inhibitors of human sialic acid acetylesterase SIAE. AID 1053197. inhibition, % at 9.66 µM. Q9HAT2. actives 0.69% (n = 370,000). SIAE FP-Rh probe binding, fluorescence polarization;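 active means inhibition above a cutoff: mean of compounds within the control limits plus 3 SD of those, cut at about 17% in these data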
Target sequence (Q9HAT2 whole entry, looked up): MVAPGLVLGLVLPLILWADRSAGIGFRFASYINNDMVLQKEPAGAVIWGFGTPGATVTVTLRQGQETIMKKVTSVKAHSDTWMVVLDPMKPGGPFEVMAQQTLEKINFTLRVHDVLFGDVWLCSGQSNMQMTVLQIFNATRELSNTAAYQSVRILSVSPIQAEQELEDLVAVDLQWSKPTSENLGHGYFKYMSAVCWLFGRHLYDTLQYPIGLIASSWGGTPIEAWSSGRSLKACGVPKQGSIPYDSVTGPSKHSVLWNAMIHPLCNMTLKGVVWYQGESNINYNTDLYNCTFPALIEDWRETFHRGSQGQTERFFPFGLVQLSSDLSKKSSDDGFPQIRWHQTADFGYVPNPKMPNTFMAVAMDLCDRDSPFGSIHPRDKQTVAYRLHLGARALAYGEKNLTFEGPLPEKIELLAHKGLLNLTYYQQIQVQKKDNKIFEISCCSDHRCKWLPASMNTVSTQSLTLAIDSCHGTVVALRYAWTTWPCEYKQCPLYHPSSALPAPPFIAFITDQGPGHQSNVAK
TCR CD3 inh – blocks the human TCR-CD3 interaction; inhibition, % at 9.4 µM; TAMRA-labeled TCR probe fluorescence, biochemical; actives 0.37% (n = 360,000); in the data active means inhibition above about 19%;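 further: recombinant mutant TCR 2C K166C tagged with TAMRA read by polarization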
rCAG RNA binder – molecules binding r(CAG) RNA repeats. r(CAG) RNA repeat, TO-PRO-1 dye displacement fluorescence. inhibition, % at 3 µM. actives 1.3% (n = 370,000);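 active means inhibition above the plate cutoff, the mean of all test compounds on that plate plus 3 SD, cut at about 35% in these data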;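 further: higher means more dye released from RNA so lower well fluorescence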
HTRA1 inh – HTRA1 (human) protease inhibition; inhibition, % at 5.96 µM; actives 0.5% (n = 340,000); recombinant HTRA1, FP-rhodamine activity-based probe, fluorescence polarization; in the data active means inhibition above about 36%
rCAG binder conf – r(CAG) RNA repeat binding, confirmation | TO-PRO-1 dye displacement fluorescence | inhibition, % at 3 µM | AID 652065 | shares compounds with rCAG RNA binder | actives 70% (n = 4,300);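 active means inhibition above a per-plate cutoff, the mean inhibition of sample wells plus 3 SD, cut at about 35% in these data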;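 further: loss of TO-PRO-1 fluorescence as compound displaces dye from 1x1 AA loop RNA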
dCAG dye counter – counter-screen for rCAG RNA binders: DNA CAG dye complex inhibitors; shares compounds with rCAG RNA binder; d(CAG) DNA oligo TO-PRO-1 dye displacement, fluorescence; inhibition, % at 3 µM; actives 94% (n = 4,300);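 active means inhibition above its plate's cutoff, the mean test-well inhibition plus 3 SD, cut at about 4.8% in these data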;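 further: hits displace the dye from DNA and so lower well fluorescence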
dCAG dye DR – disrupts DNA CAG TO-PRO-1 complex in dose response; shares compounds with rCAG RNA binder; DNA CAG/GTC duplex TO-PRO-1 dye displacement fluorescence; IC50, µM; actives 20% (n = 250); in the data active means IC50 below about 10 µM
Of the large screens only hits and unclear results are named; the others gave an inactive call (follow-up assays come after a bar, where shown).

CN(CCCNC(=O)c1nn(C)c2c1CS(=O)(=O)c1ccccc1-2)Cc1ccccc1	none
O=S(=O)(Nc1ncccn1)c1ccc(NC(=S)NCCc2ccc(Cl)cc2)cc1	rCAG RNA binder 38 | rCAG binder conf inactive | dCAG dye counter inactive
CCCCCC(=O)NN1C(=S)N(c2ccc(OC)cc2)C(=O)C1CC(=O)Nc1ccccc1 (centres undefined)	none (no result: HTRA1 inh)
OCCN1CCN(c2ncnc3c2ncn3[C@H]2CN(Cc3ccccc3)C[C@@H](CO)O2)CC1	none (no result: HTRA1 inh)
Cc1cccc(C)c1-n1c(SCC(=O)Nc2ccc(C(=O)O)cc2)nnc1-c1cccc(S(=O)(=O)N(C)C)c1	rCAG RNA binder 38 | rCAG binder conf inactive | dCAG dye counter inactive
CCCCc1nc(Cl)c(CO)n1Cc1ccc(-c2ccccc2-c2nn[nH]n2)cc1	none
O=C(COC(=O)c1ccccn1)Nc1ncc(C(F)(F)F)cc1Cl	none
Cc1ccc(S(=O)(=O)NC(=O)C2(C)CCN2C(=O)c2ccccc2CCc2ccccc2)cc1 (centres undefined)	rCAG RNA binder 48 (no result: HTRA1 inh) | rCAG binder conf 48 | dCAG dye counter 14
C/C(=N\NC(=O)c1cccc(S(=O)(=O)Nc2ccccc2Cl)c1)c1ccc(-n2ccnc2)cc1	rCAG RNA binder 40 | rCAG binder conf 45 | dCAG dye counter 14
COc1ccc(/C=N\Nc2ccccn2)c(OC)c1	none
Cc1c(C)n(O)c2ccc3nonc3c12	none
COc1cc(S(=O)(=O)NCCN2CCOCC2)ccc1-n1cnnn1	none
CC1(C(=O)NS(=O)(=O)c2ccc(C#N)cc2)CCN1C(=O)c1ccccc1CCc1ccccc1 (centres undefined)	rCAG RNA binder 48 (no result: HTRA1 inh) | rCAG binder conf 45 | dCAG dye counter 11
CCC(Sc1nc2ccsc2c(=O)n1Cc1ccc(C(=O)O)cc1)C(=O)Nc1ccc(Cl)cc1 (centres undefined)	rCAG RNA binder 72 | rCAG binder conf 70 | dCAG dye counter 34 | dCAG dye DR inactive
CCCCOc1cccc(-c2nnc(NC(=O)CSc3ccc(C)cc3)s2)c1	none
CCOc1cc2c(cc1OCC)C(c1ccc(C(=O)O)cc1)NCC2 (centres undefined)	none
Oc1ccc(-c2cn3ccccc3n2)cc1O	none
Cc1cc(Nc2ccc(Br)cc2)nc(-c2ccccc2O)n1	rCAG RNA binder 38 | rCAG binder conf inactive | dCAG dye counter inactive
COc1cc(/C=C/C(=O)O)cc(S(=O)(=O)Nc2cc(C(F)(F)F)ccc2N2CCOCC2)c1OC	rCAG RNA binder 41 | rCAG binder conf inactive | dCAG dye counter 5.8
O=C(O)CCC(=O)N1CCc2cc(S(=O)(=O)N(CCc3ccccc3)Cc3ccccc3)ccc21	rCAG RNA binder 63 | rCAG binder conf 70 | dCAG dye counter 30 | dCAG dye DR inactive
CN(C)CC(O)c1ccc(C=Cc2ccc(Cl)cc2)cc1 (centres undefined)	none
O=C(NCCNC(=O)c1ccc(Cl)cc1Cl)c1ccccn1	none
COc1ccc(CC(=O)N2CCC(n3nccc3NC(=O)C3CC3)CC2)cc1	none
Cc1onc(-c2ccccc2)c1C(=O)N/N=C/c1cccc(O)c1	none
CC1Cc2nc(SCC(=O)N3CCc4ccccc43)n(C)c(=O)c2S1 (centres undefined)	none
O=c1cc(O)c2ccc(O)cc2o1	none
CCOc1ccc(/C=C2\SC(=S)N(NS(=O)(=O)c3ccccc3)C2=O)cc1OC	rCAG RNA binder 79 | rCAG binder conf 71 | dCAG dye counter 35
CCOc1ccc(/C=C2\SC(=S)N(NS(=O)(=O)c3ccc(C)cc3)C2=O)cc1OC	rCAG RNA binder 83 | rCAG binder conf 76 | dCAG dye counter 41
CSc1nc(=S)c2[nH]c(=S)[nH]c2[nH]1	rCAG RNA binder 65 | rCAG binder conf 68 | dCAG dye counter 30 | dCAG dye DR 9.3
CC1(C(=O)NS(=O)(=O)c2ccccc2)CCN1C(=O)Cc1cccc2ccccc12 (centres undefined)	none (no result: HTRA1 inh)
COc1ccc(-c2nnc(NC(=O)c3ccc(S(=O)(=O)N4COCC4(C)C)cc3)o2)cc1	rCAG RNA binder 46 | rCAG binder conf 54 | dCAG dye counter 15
Cc1c(C(=O)NCc2cccs2)oc2ccc(Br)cc12	none
O=C1OC(c2cccs2)=N/C1=C\c1ccc(-c2ccccc2Cl)o1	rCAG RNA binder 40.4 | rCAG binder conf 37.4 | dCAG dye counter 15.6
O=C(Nc1c(C(=O)Nc2cccc3ccccc23)cnn1-c1ccccc1)c1ccco1	rCAG RNA binder 64 | rCAG binder conf 49 | dCAG dye counter 16
O=C(c1ccc(F)cc1)N1CCC(C(=O)N2CCN(Cc3ccc4c(c3)OCO4)CC2)CC1	none
CC(OC(=O)c1cc(S(=O)(=O)Nc2ccc(F)cc2)ccc1Cl)C(=O)Nc1ccc2c(c1)OCCO2 (centres undefined)	none
O=C(O)COc1ccc(/C=N/NC(=O)/C(=C/C=C/c2ccccc2)NC(=O)c2ccccc2)cc1	rCAG RNA binder 53 | rCAG binder conf 43 | dCAG dye counter 17
Cc1c(Br)c([N+](=O)[O-])nn1CCCC(=O)Nc1sc2c(c1C(N)=O)CCC(C)C2 (centres undefined)	none
Cc1ccc(-c2csc(NC(=O)C3CC=CCC3C(=O)O)c2C(=O)OC(C)C)cc1 (centres undefined)	rCAG RNA binder 51 | rCAG binder conf 58 | dCAG dye counter 19
COC(=O)C(C)N1C(=O)S/C(=C\c2ccc(-c3ccc(C(=O)O)cc3C)o2)C1=O (centres undefined)	rCAG RNA binder 43.9 | rCAG binder conf inactive | dCAG dye counter 7.8
CCN(CC)c1nc2c3c(nc4c(c3c1C#N)CC(=O)N4c1ccc(Cl)cc1)NC(C)=N2	rCAG RNA binder 60 | rCAG binder conf 52 | dCAG dye counter 23
O=C1OC(c2cccs2)=N/C1=C/c1ccc(-c2cccc(C(=O)O)c2)o1	none
COC(=O)C1=C(C)N(Cc2cccc(C(F)(F)F)c2)C(=NCc2ccc(OC)cc2)NC1c1cccc(Cl)c1 (centres undefined)	none (no result: HTRA1 inh)
O=C1C(c2cc(=O)c3ccccc3[nH]2)=C(O)c2ccccc21	rCAG RNA binder 63 | rCAG binder conf 36 | dCAG dye counter 8.5
CCOc1cc(/C=C2\C(=N)N3N=C(S(C)(=O)=O)SC3=NC2=O)ccc1OCCOc1cccc(OC)c1	rCAG RNA binder 49 | rCAG binder conf 92 | dCAG dye counter 73
O=C(O)c1ccc(S(=O)(=O)N(CCc2ccccc2)Cc2ccc(Cl)cc2)cc1	rCAG RNA binder 72 | rCAG binder conf 71 | dCAG dye counter 34 | dCAG dye DR inactive
O=C(O)CC/C(=C/c1cccc(NC(=O)c2ccccc2Cl)c1)c1nc2ccccc2s1	rCAG RNA binder 71 | rCAG binder conf 75 | dCAG dye counter 40
COc1ccc(OC)c(/C=C2\Oc3cc(OCC(=O)N4CCC(C(=O)O)CC4)ccc3C2=O)c1	rCAG RNA binder 37.9 | rCAG binder conf 41.6 | dCAG dye counter 8.6
O=C(O)c1ccc(N=Nc2c(O)[nH]c3ccc(Br)cc23)cc1	none
COc1cc(/C=C2\SC(=S)N(CCCCC(=O)O)C2=O)ccc1OS(=O)(=O)c1ccc(C)cc1	rCAG RNA binder 79 | rCAG binder conf 80 | dCAG dye counter 44
